Screening data (PubChem BioAssay)
hERG rescue: compounds protecting human hERG from proarrhythmic drug block | 310,000 compounds, 0.51% hits | CHO-hERG, FluxOR thallium flux, dofetilide IC70 present | activation (rescue from dofetilide block), less the hit threshold, % at 10 µM | AID 1511 | Q12809;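 active = activation above the mean of controls blocked by dofetilide plus 5 SD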;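 note: thallium influx through hERG after potassium depolarization seen as dye fluorescence rise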
KCNK9 block: blocks the human KCNK9 two-pore domain potassium channel | AID 488922 | HEK293 KCNK9, FluxOR thallium flux fluorescence; stronger effect = lower value | 310,000 compounds, 1.2% hits | B-score at 10 µM | Q9NPC2;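 active = ratio B-score over 3 SD below the library mean, with starting fluorescence within 5 SD of its mean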;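 note: negative B-score means less thallium flux so channel inhibition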
KCNQ1 pot: human KCNQ1 channel potentiation or activation. AID 2648. B-score at 10 µM. CHO-K1 KCNQ1, thallium flux FluxOR fluorescence; stronger effect = higher value. 310,000 compounds, 0.35% hits. P51787;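 active = fluorescence ratio B-score, a plate-corrected score, at least three library SD, with initial intensity B-score within 5 SD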
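Medium – assay buffer, equal DMSO in all wells · Material – CHO-K1 cell line with stable KCNQ1 potassium channel expression · Signal – kinetic FluxOR thallium fluorescence, 10-s 1-Hz baseline, 110-s post-stimulus read · Compound – single concentration per compound, DMSO matched to controls · Schedule – 37 °C overnight plating, 90-min dark dye load, 20-min compound pretreatment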
KCNK3 inh: human KCNK3 channel inhibition, primary screen; O14649; CHO-KCNK3 thallium flux, FluxOR fluorescence; stronger effect = lower value; B-score at 10 µM; 340,000 compounds, 0.84% hits;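 active = B-score under library mean minus 4 SD, starting fluorescence ratio at most library mean plus 5 SD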;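 note: more negative B-score means stronger inhibition of thallium flux through KCNK3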
Target sequence (O14649 whole entry, looked up): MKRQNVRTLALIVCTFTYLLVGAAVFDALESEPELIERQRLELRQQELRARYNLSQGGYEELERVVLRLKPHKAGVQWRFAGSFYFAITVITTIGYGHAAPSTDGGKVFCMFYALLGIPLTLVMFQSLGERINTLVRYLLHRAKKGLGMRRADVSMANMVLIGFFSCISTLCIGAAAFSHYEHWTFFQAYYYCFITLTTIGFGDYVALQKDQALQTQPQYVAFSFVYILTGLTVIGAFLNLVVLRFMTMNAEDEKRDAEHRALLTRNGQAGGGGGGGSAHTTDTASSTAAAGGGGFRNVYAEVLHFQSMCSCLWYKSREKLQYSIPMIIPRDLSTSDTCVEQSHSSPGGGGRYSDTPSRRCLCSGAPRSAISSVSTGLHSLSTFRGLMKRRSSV
Kir21 inh: Kir2.1 (mouse) channel inhibition. P35561. HEK293-Kir2.1, FluxOR thallium flux fluorescence; stronger effect = lower value. B-score at 10 µM. 310,000 compounds, 0.85% hits;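 active = fluorescence ratio B-score at or below minus 3 SD of library scores, with starting-brightness B-score within 2 SD, cut at about -4.2 in these data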;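 note: channel flux triggered by added potassium and thallium sulfate stimulus; B-score of peak minus minimum fluorescence over baseline after thallium stimulus; more negative B-score means stronger Kir2.1 block with less thallium influx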
KCNQ1 inh: blocks the human KCNQ1 potassium channel; B-score at 10 µM; P51787; 310,000 compounds, 1.3% hits; AID 2642; CHO-K1 KCNQ1, FluxOR thallium flux fluorescence; stronger effect = higher value;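 active = compounds whose thallium flux B-score, printed positive for inhibition, exceeds three library SD while starting fluorescence stays within three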;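 note: channel opened by potassium depolarization with thallium stimulus after 20 min compound exposure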
KCNK3 inh conf: human KCNK3 channel inhibition, confirmation assay. shares compounds with KCNK3 inh. CHO-KCNK3 thallium flux, FluxOR fluorescence; 0% buffer, 100% carvedilol maximal block. ratio percent of control, % at 10 µM. 2,400 compounds, 99% hits. AID 651638;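 active = ratio percent of control, averaged over triplicates, above buffer control mean plus 5 SD, cut at about 64% in these data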;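 note: ratio is the fluorescence rise from min to max over baseline after thallium stimulus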
KCNK3 uninduced: counter-screen for KCNK3 inhibitors: effect in non-induced cells | thallium flux ratio (lower = more inhibition) at 10 µM | shares compounds with KCNK3 inh | 2,400 compounds, 40% hits | non-induced KCNK3 parental cells, FluxOR thallium flux; stronger effect = lower value;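 active = thallium flux ratio, averaged over three wells, more than 5 SD below the buffer control mean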;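 note: host cells are CHO cells without KCNK3 induction; ratio is peak minus trough fluorescence over baseline then normalized to buffer controls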
Numbers without * were called inactive; i = inactive; / = no result given. Sampled rows, rich in hits. Any-hit rate of the full collection: about 3.8%.

SMILES	hERG rescue	KCNK9 block	KCNQ1 pot	KCNK3 inh	Kir21 inh	KCNQ1 inh	KCNK3 inh conf	KCNK3 uninduced
COc1ccc(OC)c2c1sc(=NC(=O)C1COc3ccccc3O1)n2C (stereo not given)	-10	i	i	-9.6*	-0.44	i	108*	i
CCOC(=O)CSc1nc2ccccc2c(=O)n1CC1CCCC1	-12	i	i	-11*	-1.1	i	116*	0.15*
COc1ccc(Cl)cc1NC(=O)N1CCN(c2ccccc2OC)CC1	-13	i	i	-11*	-0.07	i	82*	i
Cc1ccc(NC(=O)c2cc(-c3ccccc3)nn2-c2ccccc2)c(Br)c1	-2	i	i	i	-0.51	i	/	/
CC(C)(C)NC(=O)c1ccc(Sc2ccccc2)c([N+](=O)[O-])c1	-9	i	i	-9*	1.4	i	119*	i
NS(=O)(=O)c1ccc(N=Nc2c[nH]c(=O)c(O)c2)cc1	-11	i	i	i	-1	i	/	/
Cc1ccccc1NC(=O)C(c1ccccc1)C1CCCC1 (stereo not given)	-11	i	i	i	0.21	i	/	/
CCCOC1CCCN(Cc2nc(-c3ccc(C(=O)OC)cc3)no2)C1 (stereo not given)	-12	i	i	i	-0.5	i	/	/
CN(C(=O)c1ccc(Br)o1)C1CCS(=O)(=O)C1 (stereo not given)	-3	i	i	i	0.12	i	/	/
COc1ccc(N2CSC3=C(C#N)C(c4cccc(OC)c4OC)CC(=O)N3C2)cc1 (stereo not given)	-9	i	i	i	0.34	i	/	/
COCCN(C(=O)CSc1nnc(-c2ccco2)n1C)c1c(N)n(CC(C)C)c(=O)[nH]c1=O	/	/	/	i	/	/	/	/
CCOC(=O)C1=C(C)NC2=C(C(=O)c3ccccc32)C1c1cccc2ccccc12 (stereo not given)	-4	i	i	-11*	-1.5	i	113*	0.15*
CC(C)NC(=O)C(c1ccc(F)cc1)N(C(=O)CCC(=O)Nc1ccccn1)C1CCCC1 (stereo not given)	-9	i	i	-13*	-0.85	i	89*	i
COc1ccc(NC2c3ccccc3C(=O)N2c2ccccn2)cc1Cl (stereo not given)	-8	-7.5*	i	-11*	1.8	i	112*	i
CCOCCCNC(=S)N1CCCN(c2nc3c(C)c(C)ccc3cc2C#N)CC1	-13	i	i	i	-2.6	i	/	/
COc1cc(NC(=O)c2cc3ccccc3cc2O)c(OC)cc1Cl	-7	i	i	i	0.36	i	/	/
COc1ccccc1NC(=O)c1ccccc1Oc1ccccc1	-8	i	i	-8.8*	0.03	i	122*	0.12*
Cc1ccc(-c2cc(-c3ccco3)c(C#N)c(=O)[nH]2)cc1	-5	i	i	i	-0.27	i	/	/
O=C(CNC(=O)c1cccc(F)c1)OCCOc1cccc(Cl)c1	-17	i	i	-8.7*	1.1	i	104*	i
Cc1ccc(N(C)S(=O)(=O)c2cc(-c3cnc(C4CC4)o3)ccc2C)cc1	-12	i	i	-11*	-0.16	i	145*	i
Cc1cc(C)nc(N2N=C(C(F)(F)F)CC2=O)n1	-4	i	i	i	1.3	i	/	/
Cc1ccccc1S(=O)(=O)Oc1ccc2ccc(O)cc2c1	-24	i	i	-10*	-0.67	i	97*	i
O=C(O)CCc1ccc(-c2ccccc2)n1-c1cccc(C(=O)O)c1	-3	i	i	i	-0.34	i	/	/
CC1CCCCN1S(=O)(=O)c1ccc(C(=O)Nc2nnc(C3CC3)o2)cc1 (stereo not given)	-5	i	i	i	1.6	i	/	/
O=[N+]([O-])c1ccc(/C=N/N2CCCCC2)cc1	-1	i	i	i	0.66	i	/	/
SMILES	hERG rescue	KCNK9 block	KCNQ1 pot	KCNK3 inh	Kir21 inh	KCNQ1 inh	KCNK3 inh conf	KCNK3 uninduced
Oc1ccc(C[C@H]2CNC(=S)N2CC2CCCN2C[C@H](Cc2ccc(O)cc2)N2C[C@H](Cc3ccc(O)cc3)N(CC3CCCCCC3)C2=S)cc1 (stereo not given in full)	/	/	/	i	/	/	/	/
Cn1c(-c2c(N)n(CCc3ccccc3)c3nc4ccccc4nc23)nc2ccccc21	-19	-7.8*	i	-8.8*	0.07	13*	158*	0.1*
O=C(O)C1C2C=CC(C2)C1C(=O)NCc1ccc2c(c1)OCO2 (stereo not given)	-1	i	i	-8.9*	-0.58	i	90*	i
COC(=O)CSc1nc(Cc2ccccc2)nc2ccccc12	-29	i	i	-8.7*	-2.8	i	119*	i
CCOc1ccccc1NC(=S)NC(=O)CCCOc1ccc(Cl)cc1Cl	2	i	i	-11*	-0.62	i	109*	i
Clc1ccccc1C(c1ccccc1)(c1ccccc1)n1ccnc1	-14	-18*	i	-11*	-0.68	i	129*	0.13*
S=c1nc[nH]c2c1ncn2C1CCCO1 (stereo not given)	-1	i	i	i	-1.2	i	/	/
c1ccc(CN2CCN(c3nc4ccccc4c4ccccc34)CC2)cc1	-11	i	i	-11*	1.1	i	98*	i
Cc1ccc(C)c(NC(=S)NCc2ccc3[nH]c4c(c3c2)CCCC4)c1	-7	i	i	-13*	0.01	i	120*	0.14*
COc1ccc(CCN(C)C(=O)c2cc(S(=O)(=O)N3CCCCCC3)ccc2OC)cc1OC	-9	i	i	i	-2.6	i	/	/
C[C@H](CO)N1C[C@H](C)[C@@H](CN(C)S(=O)(=O)c2ccc(F)cc2)Oc2ccc(NC(=O)NC3CCCCC3)cc2C1=O	/	/	/	i	/	/	/	/
CN(C)CCn1c(SCc2ccccc2C#N)nc2c(sc3ccccc32)c1=O	-19	i	i	-10*	0	i	107*	0.16*
O=C(Nc1nc(-c2ccccc2)cs1)C1c2ccccc2Oc2ccccc21	-14	-7.2*	i	-8.8*	0.4	i	119*	i
CCOc1cc(/C=C2\C(=O)ON=C2c2ccccc2)cc(Br)c1O	-32	i	i	-8.8*	-7.3*	6*	135*	0.098*
OC1CCCN(c2c3c(nc4cc(-c5cccc(Cl)c5)nn24)CCC3)C1 (stereo not given)	-5	i	i	-10*	-0.12	i	93*	i
O=C(CSCc1ccc(Br)cc1)Nc1ccc(S(=O)(=O)N2CCOCC2)cc1	-8	i	i	i	-0.06	i	/	/
